Data set [1] deals with inducible N2aTau^4RDΔK280 cells. Briefly: Inhibition of Tau aggregation in inducible N2a cells, ThS+ cells counted by FACS. Type of data set: cell-based. The gist of the method: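 Inducible N2a-Tau4RDΔK280 cells in suspension, with 0.0005% (12 µM) ThS added. Tau induced with 1 µg/ml doxycycline. Compound at 60 µM, or 0–60 µM, for 4 days at 37 °C. Floating and adherent cells pooled, pelleted and PBS-washed. ThS+ cells counted by flow cytometry (ex 495/em 519 nm). Induced DMSO-treated sample set to 100%.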
For orientation: In flow cytometry, cells or beads pass a laser one at a time.

A further data set relates to N2a cells. The data set is described as follows: Cell viability of uninduced N2a cells in the presence of compounds. Type of data set: cell-based. Particulars: 60 µM compound, 4 days 37°C, untreated = 100%. Summed up:
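Uninduced N2a cells (no tau expression) grown 4 days at 37 °C in culture medium with test compound at 60 µM, or at several concentrations from 0 to 60 µM. Viability measured by MTT assay per kit instructions. Values normalised to the uninduced compound-untreated sample (100%).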

Structures are written as SMILES.

One molecule from paper PMC4976804 (Current Alzheimer research, 2015) can be followed below.

As for `O=C(NNc1nc(-c2ccc([N+](=O)[O-])cc2)cs1)c1ccc2nc[nH]c2c1` [BSc3094], the “amount of ThS-positive cells (FACS), in words” value in data set [1] (15 µM in the medium, 4 days, N2a cells expressing K18ΔK280) was “decreases”. Besides, the “reduction of Tau^4RDΔK280 aggregation in N2a cells compared to control” value in data set [1] (60 µM compound, ThS+ cells by FACS) was 93%. Also, the “effectiveness in reducing aggregation in N2a cells relative to the best hits” value in data set [1] (compared to our best hits) is on record as 2-3. Moreover, the “viability N2a cells (MTT)” value in the data set on N2a cells is on record as 101.9 ± 3.8%.
